Measurements of several laboratories.
Protocols differ between the studies behind these lines.
PTGS2: Prostaglandin G/H synthase 2 (PTGS2, Ovis aries, UniProt P79208)
GSK3B: Glycogen synthase kinase-3 beta (GSK3B, Homo sapiens, UniProt P49841)
AVPR1A: Vasopressin V1a receptor (AVPR1A, Homo sapiens, UniProt P37288)

| Structure (SMILES) | target | assay | system | setting | inhibition [%] |
| --- | --- | --- | --- | --- | --- |
| O=c1c(O)c(-c2ccc(O)cc2)oc2cc(O)cc(O)c12 | PTGS2 | enzyme activity, inhibitor, absorbance | – | 50 µM | 52.2 |
| CS(=O)(=O)Nc1cccc(-c2csc(NC(=O)CSc3nc4nccnc4c(=O)n3CCc3ccccc3)n2)c1 | Phosphatidylinositol 4-kinase type 2-beta (PI4K2B, Homo sapiens, UniProt Q8TCG2) | enzyme activity, inhibitor | – | 10 µM | -5 |
| O=C([O-])c1ccccc1-c1c2cc(I)c(=O)c(I)c-2oc2c(I)c([O-])c(I)cc12.[Na+].[Na+] | GSK3B | enzyme activity, inhibitor, ADP detection | – | 100 µM | 87.5 |
| CN(C)C1CCN(CC#Cc2nn(C3CCCC3)c3nc(NCc4ccccc4)ncc23)C1 (stereo not shown) | MAP kinase-activated protein kinase 2 (MAPKAPK2, Homo sapiens, UniProt P49137) | enzyme activity, inhibitor, FRET | – | 0.1 µM | -2 |
| O=c1c(O[C@@H]2O[C@H](CO)[C@@H](O)[C@H](O)[C@H]2O)c(-c2ccc(O)cc2)oc2cc(O[C@@H]3O[C@H](CO)[C@@H](O)[C@H](O)[C@H]3O)cc(O)c12 | PTGS2 | enzyme activity, inhibitor, absorbance | – | 50 µM | 54.8 |
| Cc1[nH]c(=O)c(C#N)cc1-c1ccncc1 | GSK3B | enzyme activity, inhibitor, ADP detection | – | 100 µM | 27.6 |
| CC(=O)c1nn(CC(=O)N2C[C@H](F)C[C@H]2C(=O)Nc2cccc(Br)n2)c2ccc(-c3cnc(C)nc3)cc12 | Cathepsin G (CTSG, Homo sapiens, UniProt P08311) | enzyme activity, inhibitor | – | 10 µM | 0.4 |
| CCN1CCN(Cc2ccc(NC(=O)c3ccc(C)c(/C=C/c4cnc5[nH]ccc5c4OC)c3)cc2C(F)(F)F)CC1 | Mitogen-activated protein kinase kinase kinase 5 (MAP3K5, Homo sapiens, UniProt Q99683) | target engagement in cells, inhibitor, chemoproteomics | A-375 | 50 nM | -33.8 |
| O=C(c1ccc(Cl)cc1)N(Cc1ccccc1)C1CCCCC1 | Motilin receptor (MLNR, Homo sapiens, UniProt O43193) | cell-free assay | – | 10 µM | 18.7 |
| CCN(c1cc(C#CCN2CCOCC2)cc(C(=O)NCc2c(C)cc(C)[nH]c2=O)c1C)[C@H]1CC[C@H](N(C)CCOC)CC1 | Protein arginine N-methyltransferase 8 (PRMT8, Homo sapiens, UniProt Q9NR22) | enzyme activity, inhibitor | – | 1 µM | 9 |
| COc1cc(NC(C)=O)c(Cl)cc1C(=O)Nc1nccs1 | AVPR1A | cell-free assay | – | 10 µM | -0.8 |
| NC(=O)N/N=C/c1ccc([N+](=O)[O-])o1 | GSK3B | enzyme activity, inhibitor, ADP detection | – | 100 µM | 31 |
| C[C@@H]1O[C@@H](OC[C@H]2O[C@@H](O[C@H]3[C@H](Oc4c(-c5ccc(O)cc5)oc5cc(O)cc(O)c5c4=O)O[C@H](CO)[C@@H](O)[C@@H]3O)[C@H](O)[C@@H](O)[C@@H]2O)[C@H](O)[C@H](O)[C@H]1O | PTGS2 | enzyme activity, inhibitor, absorbance | – | 50 µM | 57.5 |
| CC(=O)NCCc1ccc(O)c(-c2c(O)c(O)c3c(c2O)C(=O)c2c(cc(O)c(C(=O)O)c2C(=O)O)C3=O)c1 | GSK3B | enzyme activity, inhibitor, ADP detection | – | 100 µM | 75.3 |
| Oc1cccc(Nc2nc(-c3ccc(F)cc3F)cs2)c1 | AVPR1A | cell-free assay | – | 10 µM | 1.2 |
| O=c1c(-c2ccc(O)cc2)coc2cc(O)ccc12 | GSK3B | enzyme activity, inhibitor, ADP detection | – | 100 µM | 59.2 |
| Ic1cccc2cnccc12 | Protein mono-ADP-ribosyltransferase PARP11 (PARP11, Homo sapiens, UniProt Q9NR21) | enzyme activity, inhibitor | – | 10 µM | 26 |
| O=C1OC(CN2CCOCC2)CN1/N=C/c1ccc([N+](=O)[O-])o1 (stereo not shown) | GSK3B | enzyme activity, inhibitor, ADP detection | – | 100 µM | 20.2 |
| C[C@@H]1O[C@@H](O[C@H]2[C@H](Oc3c(-c4ccc(O)cc4)oc4cc(O)cc(O)c4c3=O)O[C@H](CO[C@@H]3O[C@H](CO)[C@@H](O)[C@H](O)[C@H]3O)[C@@H](O)[C@@H]2O)[C@H](O)[C@H](O)[C@H]1O | PTGS2 | enzyme activity, inhibitor, absorbance | – | 50 µM | 57.7 |
